A selection: hits, their analogues and other compounds. The true share with any hit is near 2.3%.
STAT3 act-1: IL-6 driven STAT3 reporter potentiators, primary screen, U3A cells, luciferase, luminescence, MLSCN library; AID 871, 2007; activation (% of control), % at 5.6 µM; 190,000 tested, 0.91% active; IL-6 STAT3-luciferase reporter; 100% = signal with IL-6 EC80 alone;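 active = activation above the screen-wide mean of compound activation plus 3 SD, cut at about 130% in these data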
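Assay system – human STAT1-deficient U3A cells with stable STAT3-luciferase reporter · Also added – IL-6 (33 ng/mL) · Schedule – compound 1 h, then IL-6 6 h at 37 °C · Technique – reporter luminescence signal · Evaluation – % activation versus median of IL-6-stimulated wells · Benchmarks – IL-6-only wells as 100% reference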
STAT3 blocker: IL-6 driven STAT3 reporter inhibitors, primary screen, U3A cells, luciferase, luminescence, MLSCN library; AID 862, 2007; inhibition, % at 5.5 µM; 190,000 tested, 0.89% active; IL-6 STAT3-luciferase reporter; host cell line lacks STAT1;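 active = inhibition above the mean inhibition across all screened compounds plus 3 SD, cut at about 44% in these data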
PPC-1+TRAIL kill: compounds killing PPC-1 cancer cells with TRAIL present, primary screen, TRAIL potentiator project, ATPLite luminescence, uHTS. AID 1443, 2008. 220,000 tested, 0.41% active. PPC-1 cells + TRAIL, ATPLite viability luminescence. cell killing (% activity), % at 4 µM or 5 µM;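 active = cell killing above 50% in the first pass at 4 µM, then a duplicate retest at 5 µM averaging 50% or more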
STAT1 inh: STAT1 signaling inhibitors, primary screen, cell-based, HTS, luciferase reporter; NIH 3T3 STAT1-luciferase reporter, IFN-gamma, luminescence; inhibition, % at 5.5 µM; 200,000 tested, 0.35% active; AID 920, 2007;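 active = inhibition above a set limit, the mean inhibition across all tested compounds plus 3 SD, cut at about 34% in these data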
HSP90 inh: HSP90 inhibitors, primary screen, cell lysate, luminescence. Rabbit reticulocyte lysate, luciferase refolding luminescence, 3 h. inhibition, % at 5.6 µM. 290,000 tested, 0.91% active;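 active = inhibition above the screen-wide mean plus 3 SD, computed separately per campaign, cut at about 16% in these data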;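 note: inhibitors lower the luminescence because luciferase stays unfolded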
TRAIL sens C8: viability loss with TRAIL in NB7+C8 cells, primary screen, TRAIL sensitizer project, cell-based, ATPlite luminescence. inhibition (viability loss, TRAIL sensitization), % at 10 µM. 360,000 tested, 1% active;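 active = compounds causing at least 50% loss of cell viability in the single-dose screen, relative to plate controls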
STAT3 act-2: STAT3 reporter potentiators, retest of hits, confirmation, U3A cells, luciferase, luminescence. shares compounds with STAT3 act-1. IL-6 potentiation; U3A cells lack STAT1; 100 means same as IL-6 alone. potentiation (% of control), % at 5.7 µM. 1,200 tested, 64% active;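 active = percent activation of the STAT3 luciferase reporter above a set limit taken from the earlier primary screen, cut at about 130% in these data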
NFkB act 2: NF-kB reporter activators in human cells, counter-screen for STAT3 activator project; shares compounds with STAT3 act-1; NF-kappaB reporter activation; activation (% of control), % at 5.7 µM; 1,200 tested, 11% active; AID 1309, 2008; in the data active = activation above about 120%;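 note: reporter induced by TNF-alpha stimulation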
STAT1 act: STAT1 reporter activators, IFN-gamma induced, counter-screen for STAT3 activator project, cell-based, NIH 3T3, luciferase luminescence. activation (% of control), % at 5.7 µM. 1,200 tested, 13% active. AID 1318, 2008. NIH 3T3 STAT1-luciferase reporter. shares compounds with STAT3 act-1;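 active = activation above the solvent-only control well mean plus 3 SD, set per screening run, cut at about 120% in these data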
A number is an active result; 0 = inactive; - = no result shown.

SMILES	STAT3 act-1	STAT3 blocker	PPC-1+TRAIL kill	STAT1 inh	HSP90 inh	TRAIL sens C8	STAT3 act-2	NFkB act 2	STAT1 act
CCn1cc([N+](=O)[O-])c(C(=O)N2N=C(c3ccc4ccccc4c3)CC2c2ccccc2O)n1 (centres undefined)	151.4	0	0	0	0	0	138.2	0	0
Nc1ccc(Cc2nc3cc4ccccc4cc3[nH]2)cc1	136	0	0	0	0	-	143	0	130
COc1cccc(-n2nnnc2SCC(=O)Nc2ccccc2OC)c1	-	-	-	-	0	0	-	-	-
COc1ccccc1-c1n[nH]c(=S)n1-c1ccccc1	137	0	0	0	0	0	0	0	0
COc1cc(CCCN2C(=O)C(=O)NC[C@@H]2Cc2ccc(O)cc2)cc(OC)c1OC	-	-	0	-	-	0	-	-	-
Cc1noc(/C=C/N(C)C)c1S(=O)(=O)N(C)CC(=O)N1CCc2ccccc21	0	0	0	0	0	-	-	-	-
Cn1nc(-c2ccc(Cl)cc2)c2cc(C(=O)NCCCN3CCOCC3)sc21	155	0	0	0	0	0	134	0	0
C[C@@H]1C[C@@H]2OC(=O)[C@]3(C)[C@H]2[C@@H](OC3(C)O)[C@]2(C)C(=O)C=C[C@H]12 (some centres undefined)	-	-	0	-	-	0	-	-	-
CCc1nnc(NC(=O)CCC(=O)NCCc2ccc(OC)c(OC)c2)s1	0	0	0	0	0	0	-	-	-
CCOC(=O)C1=C(CSc2nc(-c3ccccc3)ccc2C#N)OC(N)=C(C#N)C1c1cccnc1 (centres undefined)	137	0	0	0	0	0	0	0	0
C/C(CC(=O)Nc1ccc2c(c1)OCCO2)=N\NC(=O)Cc1ccc(Cl)cc1	-	-	-	-	0	0	-	-	-
Cc1nc(NC(=O)CC(C)C)sc1-c1csc(Nc2ccc(Cl)cc2Cl)n1	0	0	0	0	0	0	-	-	-
CC1=CC(c2ccccc2)n2nc(N)nc2N1 (centres undefined)	-	-	-	-	-	0	-	-	-
COc1ccc(C)cc1N(C(=O)COc1ccccc1)c1nc2ccccc2s1	137	0	0	0	0	0	145	0	0
COc1cccc(-c2nc(NC(C)(C)C)c3ccccc3n2)c1O	143	0	0	0	0	0	0	0	0
COc1ccc(S(=O)(=O)N2CCN(c3ccc4nnc(-c5ccccc5)n4n3)CC2)cc1	143	0	0	0	0	54	0	0	0
Cn1nc(-c2ccc(Cl)cc2)c2cc(C(=O)NC3CC3)sc21	174	0	0	0	0	0	185	123	135
CCC(C)Sc1nc2c([nH]c3ccccc32)c(=O)n1C (centres undefined)	166	0	0	0	0	0	0	0	0
CCOc1ccc(NC(=O)c2cc3cc4ccc(C)cc4nc3o2)cc1	0	0	0	0	0	-	-	-	-
Cc1cc(Nc2ccccc2)n(C(=O)c2ccc(Cl)cc2)n1	139.5	0	0	0	0	0	0	0	133.4
Cn1c(=O)c(-c2cc(Br)ccc2N)nc2ccccc21	164.3	0	0	0	0	0	155.0	0	0
O=C(CN1CCC2(CC1)OCCO2)c1c[nH]c2ccccc12	148	0	0	0	0	-	0	0	0
COc1ccccc1OCC(=O)NCC(C)NC(=O)COc1ccccc1OC (centres undefined)	-	-	-	-	-	0	-	-	-
COCCN(C(=O)CSc1nn(-c2ccc(F)cc2)c(=S)s1)c1c(N)n(CC(C)C)c(=O)[nH]c1=O	-	-	-	-	-	0	-	-	-
CCOc1cc(N2CCOCC2)c(OCC)cc1NC(=O)COc1ncnc2ccccc12	151	0	0	0	0	0	154	0	0
SMILES	STAT3 act-1	STAT3 blocker	PPC-1+TRAIL kill	STAT1 inh	HSP90 inh	TRAIL sens C8	STAT3 act-2	NFkB act 2	STAT1 act
Cn1nc(-c2ccc(Cl)cc2)c2cc(C(=O)NCCN3CCOCC3)sc21	145	0	0	0	0	0	152	0	0
O=C(OCc1nc2ccccc2s1)C1CCN(C2=NS(=O)(=O)c3ccccc32)CC1	147	0	0	0	0	0	142	121	134
CCOC(=O)Cc1cc(-c2ccccc2)nc2ccc3ccccc3c12	136	0	0	0	0	0	0	0	0
COc1ccc(-c2ccc(-c3nnc(-c4cc(OC)ccc4OC)o3)cc2)cc1	138.3	0	0	0	0	0	0	0	0
CC1=NN(c2ccccc2)C(=O)C1N=Nc1ccc(C)cc1 (centres undefined)	136	0	0	0	0	-	0	0	0
CCCn1c(=O)c(C(=O)Nc2ccccc2C(=O)OCC)c(O)c2ccccc21	0	0	0	0	0	0	-	-	-
CC(OC(=O)c1ccc2c(c1)C(=O)N(Cc1ccncc1)C2=O)C(=O)Nc1cccc(Cl)c1Cl (centres undefined)	0	0	0	0	0	0	-	-	-
CC(C)NC(=O)CNc1ccc(C(F)(F)F)cc1[N+](=O)[O-]	0	0	0	0	0	0	-	-	-
Cc1c(C(=O)NCc2ccc3c(c2)OCO3)oc2ccc(S(=O)(=O)N3CCC(C)CC3)cc12	0	0	0	0	0	0	-	-	-
COc1ccc(NC(=O)Cn2cc(C(C)=O)c3ccccc32)cc1	-	-	-	-	0	0	-	-	-
O=C(Nc1cccnc1)c1ccc(COCC(F)(F)F)cc1	0	0	0	0	0	0	-	-	-
Cc1ccccc1-c1ccc(=O)n(CC(=O)Nc2ccc(C(=O)N3CCCC3)cc2)n1	0	0	0	0	0	0	-	-	-
CCCCn1c(=NC(=O)c2ccco2)c(C(=O)OCC)cc2c(=O)n3ccccc3nc21	0	0	0	0	0	0	-	-	-
c1ccc(-n2cnc3cc(NCc4ccncc4)ccc32)cc1	0	0	0	0	0	0	-	-	-
CN1N=C(C(=O)N2CCc3c([nH]c4ccccc34)C2c2ccccc2Cl)CCC1=O (centres undefined)	156	0	0	0	0	0	178	121	123
CN1c2ccccc2C(C)(C)C12C=Nc1c(ccc3ccccc13)O2 (centres undefined)	165.8	0	0	0	0	0	150.1	0	0
Cc1ccc(-n2c(C)nc3oc4ccccc4c(=O)c3c2=O)cc1	149	0	0	0	0	0	159	122	135
NC(N)=NC1=NC(=O)/C(=C/c2ccccc2-n2cccn2)S1	0	0	0	0	0	0	-	-	-
COc1cc(C2SCC(=O)N2c2nnc(C34CC5CC(CC(C5)C3)C4)s2)cc(OC)c1OC (centres undefined)	165.1	0	0	0	0	0	141.7	0	0
C(=C\c1cccc2ccccc12)/c1nnc(-c2cccs2)o1	0	0	0	0	0	0	-	-	-
